Measured values taken from ChEMBL document CHEMBL1125228, “A 3-D model for 5-HT1A-receptor agonists based on stereoselective methyl-substituted and conformationally restricted analogues of 8-hydroxy-2-(dipropylamino)tetralin” (J Med Chem, 1991).
Where “and” joins values, the source holds several entries; their conditions need not be identical. Equal values may be shown once.

Columns and labels:
Assay type in all cases: functional
Rattus norvegicus [1] = assay: In vivo accumulation of DOPA in brain stem of rat brain at a dose of 0.32 umol/kg.
How it was run: (§1)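 Hydrochlorides given sc in the neck (5 mL/kg) to rats, either untreated or reserpine-pretreated (5 mg/kg sc, 6 h before). Decarboxylase inhibitor NSD 1015 (100 mg/kg ip or 60 mg/kg sc) given 30 min later; rats decapitated after another 30 min. Striatum, limbic system, hemispheres and brain stem dissected on ice and homogenized in 0.1 M perchloric acid with α-methyl-DOPA internal standard. DOPA, DA, 5-HTP and 5-HT measured by ion-pair reversed-phase HPLC with electrochemical detection.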

Rattus norvegicus [2] = assay: In vivo accumulation of DOPA in brain stem of rat brain at a dose of 1 umol/kg.; how it was run: as §1
Rattus norvegicus [3] = assay: In vivo accumulation of DOPA in brain stem of rat brain at a dose of 3.2 umol/kg.; how it was run: as §1
Rattus norvegicus [4] = assay: In vivo accumulation of 5-HT in striatum of rat brain at a dose of 0.32 umol/kg.; how it was run: as §1
Rattus norvegicus [5] = assay: In vivo accumulation of 5-HT in striatum of rat brain at a dose of 1 umol/kg.; how it was run: as §1
Rattus norvegicus [6] = assay: In vivo accumulation of 5-HT in striatum of rat brain at a dose of 3.2 umol/kg.; how it was run: as §1
Rattus norvegicus [7] = assay: In vivo accumulation of 5-HTP in striatum of rat brain at a dose of 0.32 umol/kg.; how it was run: as §1
Rattus norvegicus [8] = assay: In vivo accumulation of 5-HTP in striatum of rat brain at a dose of 1 umol/kg.; how it was run: as §1
Rattus norvegicus [9] = assay: In vivo accumulation of 5-HTP in striatum of rat brain at a dose of 3.2 umol/kg.; how it was run: as §1
Rattus norvegicus [10] = assay: In vivo accumulation of DA in striatum of rat brain at a dose of 0.32 umol/kg.; how it was run: as §1
Rattus norvegicus [11] = assay: In vivo accumulation of DA in striatum of rat brain at a dose of 1 umol/kg.; how it was run: as §1
Rattus norvegicus [12] = assay: In vivo accumulation of DA in striatum of rat brain at a dose of 3.2 umol/kg.; how it was run: as §1
Rattus norvegicus [13] = assay: In vivo accumulation of DOPA in limbic of rat brain at a dose of 0.32 umol/kg.
How it was run: (§2)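 Rats, reserpine-pretreated (5 mg/kg, i.e. 9 μmol/kg sc, 6 h before) or nonpretreated, given test hydrochloride sc in the neck (injection volume 5 mL/kg). Decarboxylase inhibitor NSD 1015 (100 mg/kg ip or 60 mg/kg sc) given 30 min later; decapitation after another 30 min. Brain dissected on ice into striatum, limbic system, hemispheres, brain stem. Homogenized in 0.1 M perchloric acid with α-methyl-DOPA internal standard; DOPA measured by ion-pair reversed-phase HPLC with electrochemical detection.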

Rattus norvegicus [14] = assay: In vivo accumulation of DOPA in limbic of rat brain at a dose of 1 umol/kg.; how it was run: as §2
Rattus norvegicus [15] = assay: In vivo accumulation of DOPA in limbic of rat brain at a dose of 3.2 umol/kg.; how it was run: as §2
Rattus norvegicus [16] = assay: In vivo accumulation of 5-HTP in hemisphere of rat brain at a dose of 0.32 umol/kg.; how it was run: as §1
Rattus norvegicus [17] = assay: In vivo accumulation of 5-HTP in hemisphere of rat brain at a dose of 1 umol/kg.; how it was run: as §1
Rattus norvegicus [18] = assay: In vivo accumulation of 5-HTP in hemisphere of rat brain at a dose of 3.2 umol/kg.; how it was run: as §1
Rattus norvegicus [19] = assay: In vivo accumulation of DOPA in hemisphere of rat brain at a dose of 0.32 umol/kg.; how it was run: as §2
Rattus norvegicus [20] = assay: In vivo accumulation of DOPA in hemisphere of rat brain at a dose of 3.2 umol/kg.; how it was run: as §2
Rattus norvegicus [21] = assay: In vivo accumulation of 5-HTP in brain stem of rat brain at a dose of 0.32 umol/kg.; how it was run: as §1
Rattus norvegicus [22] = assay: In vivo accumulation of 5-HTP in brain stem of rat brain at a dose of 1 umol/kg.; how it was run: as §1
Rattus norvegicus [23] = assay: In vivo accumulation of 5-HTP in brain stem of rat brain at a dose of 3.2 umol/kg.; how it was run: as §1
Rattus norvegicus [24] = assay: In vivo accumulation of DOPA in striatum of rat brain at a dose of 0.32 umol/kg.; how it was run: as §2
Rattus norvegicus [25] = assay: In vivo accumulation of DOPA in striatum of rat brain at a dose of 1 umol/kg.; how it was run: as §2
Rattus norvegicus [26] = assay: In vivo accumulation of DOPA in striatum of rat brain at a dose of 3.2 umol/kg.; how it was run: as §2
Rattus norvegicus [27] = assay: In vivo accumulation of 5-HTP in limbic of rat brain at a dose of 1 umol/kg.; how it was run: as §1
Rattus norvegicus [28] = assay: In vivo accumulation of 5-HTP in limbic of rat brain at a dose of 3.2 umol/kg.; how it was run: as §1
Rattus norvegicus [29] = assay: In vivo accumulation of 5-HT in limbic of rat brain at a dose of 0.32 umol/kg.; how it was run: as §1
Rattus norvegicus [30] = assay: In vivo accumulation of 5-HT in limbic of rat brain at a dose of 1 umol/kg.; how it was run: as §1
Rattus norvegicus [31] = assay: In vivo accumulation of 5-HT in limbic of rat brain at a dose of 3.2 umol/kg.; how it was run: as §1
Rattus norvegicus [32] = assay: In vivo accumulation of 5-HTP in limbic of rat brain at a dose of 0.32 umol/kg.; how it was run: as §1

CCCN1CCC[C@@H]2c3c(O)cccc3CC[C@H]21
Control (Rattus norvegicus [1]): 87%
Control (Rattus norvegicus [2]): 102.9%
Control (Rattus norvegicus [3]): 125.1%
Control (Rattus norvegicus [4]): 107.1%
Control (Rattus norvegicus [5]): 113.2%
Control (Rattus norvegicus [6]): 128.8%
Control (Rattus norvegicus [7]): 69.9%
Control (Rattus norvegicus [8]): 56.3%
Control (Rattus norvegicus [9]): 34%
Control (Rattus norvegicus [10]): 110.6%
Control (Rattus norvegicus [11]): 129.5%
Control (Rattus norvegicus [12]): 120.2%
Control (Rattus norvegicus [13]): 91.1% and 114.1%
Control (Rattus norvegicus [14]): 85.5% and 95.2%
Control (Rattus norvegicus [15]): 111.4% and 118.2%
Control (Rattus norvegicus [16]): 70.9%
Control (Rattus norvegicus [17]): 51.9%
Control (Rattus norvegicus [18]): 50.6%
Control (Rattus norvegicus [19]): 111%
Control (Rattus norvegicus [20]): 119%
Control (Rattus norvegicus [21]): 76.1%
Control (Rattus norvegicus [22]): 65.3%
Control (Rattus norvegicus [23]): 59.9%
Control (Rattus norvegicus [24]): 109.4%
Control (Rattus norvegicus [25]): 116.2%
Control (Rattus norvegicus [26]): 99.6%
Control (Rattus norvegicus [27]): 58.5%
Control (Rattus norvegicus [28]): 50.3%
Control (Rattus norvegicus [29]): 108.1%
Control (Rattus norvegicus [30]): 119.3%
Control (Rattus norvegicus [31]): 144.1%
Control (Rattus norvegicus [32]): 85.1%
